# Calls of active or inactive are those of the source. No cut-off for these calls is given here.
# Experiments:
# [1] = biological target: Proteasome subunit beta type-2 (Mus musculus, UniProt Q9R1P3); experiment: Inhibition of 20S proteosome beta 2 in mouse A20 cells by ELISA; type: cell-based
# [2] = biological target: T1, Proteasome subunit beta type-8 (Homo sapiens, UniProt P28062); experiment: Inhibition of LMP7 in human MOLT4 cells by ELISA; type: cell-based
# T1 sequence (P28062 whole entry): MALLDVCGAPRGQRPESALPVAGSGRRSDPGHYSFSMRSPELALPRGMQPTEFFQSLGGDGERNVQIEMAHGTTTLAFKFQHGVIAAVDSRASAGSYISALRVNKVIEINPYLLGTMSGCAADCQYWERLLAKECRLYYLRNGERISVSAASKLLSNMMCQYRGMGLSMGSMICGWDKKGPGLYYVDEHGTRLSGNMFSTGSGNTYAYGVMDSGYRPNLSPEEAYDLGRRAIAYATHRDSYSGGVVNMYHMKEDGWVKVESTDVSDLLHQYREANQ
# [3] = biological target: T2, Proteasome subunit beta type-10 (Homo sapiens) (UniProt P40306); conditions: at 250 nM
# T2 sequence (whole entry): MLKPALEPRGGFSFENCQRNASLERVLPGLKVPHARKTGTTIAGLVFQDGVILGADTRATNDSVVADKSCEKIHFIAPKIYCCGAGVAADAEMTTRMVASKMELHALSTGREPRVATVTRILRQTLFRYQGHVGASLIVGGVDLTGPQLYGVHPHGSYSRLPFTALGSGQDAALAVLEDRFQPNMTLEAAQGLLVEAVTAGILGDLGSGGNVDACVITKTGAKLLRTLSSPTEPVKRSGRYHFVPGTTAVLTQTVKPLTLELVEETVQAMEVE
# PBMC [4] = experiment: Antiinflammatory activity in human PBMC assessed as reduction in anti-CD3/CD28 antibody-stimulated TNF-alpha expression at 250 nM preincubated for 1 hr followed by anti-CD3/CD28 antibody stimulation measured after 24 hrs by ELISA; type: functional, cell-based
# Method in brief: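 Healthy-donor PBMC, thawed from cryopreservation, 250 000 cells/well in RPMI 1640/5% FBS. Pretreated 1 h at 37 °C with compound alone or combined (0.1% DMSO final), washed 4 times, then stimulated 24 h with anti-CD3 and anti-CD28 antibodies. TNFα and IFNγ in supernatants by electrochemiluminescent ELISA; expressed relative to DMSO-treated controls (n = 6).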
# PBMC [5] = experiment: Antiinflammatory activity in human PBMC assessed as reduction in LPS-stimulated IL-6 expression at 250 nM preincubated for 1 hr followed by LPS stimulation measured after 24 hrs by ELISA; type: functional, cell-based
# Method in brief: (§1)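 Cryopreserved healthy-donor PBMC in RPMI 1640 with 5% heat-inactivated FBS, 250 000 cells/well. Compound (0.1% DMSO final) for 1 h at 37 °C, 5% CO2, then 4 washes with medium. Stimulated with 1 μg/mL LPS for 24 h; supernatant TNFα, IL-6 and IL-12/23p40 by electrochemiluminescent immunoassay. Mean level relative to DMSO controls, n = 6.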
# [6] = Selectivity ratio of IC50 for MECL1 in mouse A20 cells to IC50 for MECL1 in human MOLT4 cells; type: cell-based
# [7] = biological target: T3, Proteasome subunit beta type-9 (Homo sapiens) (UniProt P28065); experiment: Inhibition of LMP2 in human PBMC at 250 nM by ELISA
# T3 sequence (whole entry): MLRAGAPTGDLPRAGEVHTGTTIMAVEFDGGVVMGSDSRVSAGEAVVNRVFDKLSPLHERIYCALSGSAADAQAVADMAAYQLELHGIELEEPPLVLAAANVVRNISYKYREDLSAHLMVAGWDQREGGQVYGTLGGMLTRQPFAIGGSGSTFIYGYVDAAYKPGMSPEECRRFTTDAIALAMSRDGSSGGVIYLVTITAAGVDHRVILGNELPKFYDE
# Method in brief: (§2)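 Cryopreserved healthy-donor human PBMC in RPMI 1640 with 5% heat-inactivated FBS, exposed to compound (0.1% DMSO final) for 1 h at 37 °C, 5% CO2, then washed. Subunit-specific active-site occupancy read by ProCISE: biotinylated active-site probe binding, denaturation, streptavidin capture, subunit-specific antibody and HRP chemiluminescence. Signal normalized to protein and expressed relative to DMSO controls.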
# PBMC [8] = experiment: Antiinflammatory activity in human PBMC assessed as reduction in LPS-stimulated TNF-alpha expression at 250 nM preincubated for 1 hr followed by LPS stimulation measured after 24 hrs by ELISA; type: functional, cell-based; method in brief: as §1
# [9] = biological target: T4, Proteasome subunit beta type-8 (Homo sapiens) (UniProt P28062); experiment: Inhibition of LMP7 in human PBMC at 250 nM by ELISA; method in brief: as §2
# T4 sequence (whole entry): T1 sequence (P28062 whole entry)
# Mus musculus [10] = experiment: Antiarthritic activity in type 2 collagen antibody/LPS induced Balb/c mouse assessed as reduction in disease burden at 5 mg/kg, iv followed by dosing repeat on day 6, 8, 11, 13 and 15 and measured until day 18; type: functional, organism-based
# Method in brief: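 CAIA in 7−8 week old female BALB/c mice on breeder chow. Induced with 1.75 mg of a 5-antibody anti-type II collagen cocktail iv on day 0, then 25 μg LPS ip on day 3. Dosed as single iv boluses in 10% (w/v) sulfobutyl ether−β-cyclodextrin/10 mM sodium citrate (pH 3.5); vehicle-treated group included.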
# [11] = biological target: T2, Proteasome subunit beta type-10 (Homo sapiens); experiment: Inhibition of MECL1 in human PBMC at 125 nM by ELISA; method in brief: as §2
# [12] = Clearance in Balb/c mouse at 2 mg/kg, iv; type: ADME, organism-based; conditions: in vivo
# Method in brief: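 Female BALB/c mice aged 7−8 weeks, given 2 mg/kg iv in 25% PEG300/WFI. Cardiac blood taken at 2, 5, 10, 20, 30, 60 and 120 min postdose into sodium heparin and processed to plasma (n = 3/time point). Proteins precipitated with acetonitrile; drug measured by LC−MS/MS. Noncompartmental analysis of mean concentrations at nominal times and target doses.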
# Mus musculus [13] = experiment: In vivo inhibition of LMP7 in Balb/c mouse splenocytes at 20 mg/kg, iv followed by dosing repeat on day 6, 8, 11, 13 and 15 and measured on 1 hr post last dose; type: functional, organism-based
# Method in brief: (§3)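 BALB/c mice dosed iv bolus in 10% sulfobutyl ether−β-cyclodextrin/10 mM sodium citrate pH 3.5; tissues taken 1 h after administration. Splenocytes strained and red cells lysed; kidney frozen, then bead-homogenized. Hypotonic lysate (20 mM Tris pH 8, 5 mM EDTA) at 1 mg/mL (spleen) or 5 mg/mL (kidney) run in the ProCISE active-site ELISA. Background-subtracted, protein-normalized activity relative to vehicle animals; n = 3.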
# PBMC [14] = experiment: Antiinflammatory activity in human PBMC assessed as reduction in LPS-stimulated p40 subunit of […] expression at 125 nM preincubated for 1 hr followed by LPS stimulation measured after 24 hrs by ELISA; type: functional, cell-based; method in brief: as §1
# Mus musculus [15] = experiment: In vivo inhibition of proteosome beta 5 in Balb/c mouse kidney at 20 mg/kg, iv followed by dosing repeat on day 6, 8, 11, 13 and 15 and measured on 1 hr post last dose; type: functional, organism-based; method in brief: as §3
# Chain of Proteasome subunit beta type-2 (Q9R1P3 whole entry): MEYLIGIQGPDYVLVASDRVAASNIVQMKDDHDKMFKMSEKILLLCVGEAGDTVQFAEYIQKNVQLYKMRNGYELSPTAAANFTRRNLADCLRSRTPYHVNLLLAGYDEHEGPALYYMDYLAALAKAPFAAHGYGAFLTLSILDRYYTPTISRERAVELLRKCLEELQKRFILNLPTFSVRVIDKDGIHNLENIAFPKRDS
Compound,IC50 [1],IC50 [2],inhibition [3],Activity (PBMC [4]),Activity (PBMC [5]),Ratio IC50 [6],inhibition [7],Activity (PBMC [8]),inhibition [9],Activity (Mus musculus [10]),inhibition [11],clearance [12],inhibition (Mus musculus [13]),Activity (PBMC [14]),inhibition (Mus musculus [15])
Cc1ccc(CC[C@H](NC(=O)[C@H](Cc2ccccc2)NC(=O)[C@H](CC(C)C)NC(=O)CN2CCCCCC2)C(=O)[C@@]2(C)CO2)cc1,573 nM,346 nM,Active,inactive,inactive,4,Active,inactive,Active,–,–,–,–,–,–
COc1ccc([C@@H](O)[C@H](NC(=O)[C@H](C)NC(=O)CN2CCOCC2)C(=O)N[C@@H](CC2=CCCC2)C(=O)[C@@]2(C)CO2)cc1 [ZETOMIPZOMIB],857 nM,39 nM,–,Active,Active,–,–,Active,–,Active,–,–,–,–,–
COc1ccc(C[C@H](NC(=O)[C@@H](C)NC(=O)[C@H]2CC[C@H](O)CC2)C(=O)N[C@@H](CC2=CCCC2)C(=O)[C@@]2(C)CO2)cc1,–,–,–,–,–,–,–,–,–,–,Active,> 73 mL/min/kg,Active,Active,Active
